Laboratory results from ChEMBL document CHEMBL1287728, “Potent and highly selective DP1 antagonists with 2,3,4,9-tetrahydro-1H-carbazole as pharmacophore” (Bioorg Med Chem Lett, 2010).
pIC50, pKi: −log10 of the molar value.

Tests used:
Thromboxane A2 receptor = biological target: T1, Thromboxane A2 receptor (Homo sapiens, UniProt P21731); experiment: Antagonist activity at prostanoid TP receptor; assay type: functional
T1 sequence (P21731 whole entry): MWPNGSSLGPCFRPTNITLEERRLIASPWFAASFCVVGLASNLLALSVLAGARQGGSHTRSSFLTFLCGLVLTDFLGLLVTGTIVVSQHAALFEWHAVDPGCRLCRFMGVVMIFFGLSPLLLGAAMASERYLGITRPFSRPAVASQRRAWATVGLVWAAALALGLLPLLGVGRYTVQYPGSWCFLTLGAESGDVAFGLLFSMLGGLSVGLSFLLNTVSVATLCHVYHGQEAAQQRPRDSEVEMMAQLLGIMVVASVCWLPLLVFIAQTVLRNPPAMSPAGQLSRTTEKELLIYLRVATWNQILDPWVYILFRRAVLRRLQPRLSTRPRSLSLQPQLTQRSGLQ

[1] = biological target: T2, Prostaglandin D2 receptor (Homo sapiens, UniProt Q13258); experiment: Antagonist activity at prostanoid DP1 receptor; assay type: functional
T2 sequence (Q13258 whole entry): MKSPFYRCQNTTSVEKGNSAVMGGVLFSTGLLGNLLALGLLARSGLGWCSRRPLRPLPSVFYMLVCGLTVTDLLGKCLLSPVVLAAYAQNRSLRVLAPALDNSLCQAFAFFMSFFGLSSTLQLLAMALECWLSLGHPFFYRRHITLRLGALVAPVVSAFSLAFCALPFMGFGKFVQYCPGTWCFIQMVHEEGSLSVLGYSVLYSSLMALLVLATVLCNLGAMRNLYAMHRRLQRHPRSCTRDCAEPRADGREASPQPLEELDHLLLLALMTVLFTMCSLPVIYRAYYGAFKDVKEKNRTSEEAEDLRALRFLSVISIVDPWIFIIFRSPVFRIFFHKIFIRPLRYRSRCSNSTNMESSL

[2] = biological target: Prostaglandin E2 receptor EP2 subtype (Homo sapiens, UniProt P43116); experiment: Binding affinity to prostanoid receptor EP2 receptor
[3] = biological target: Prostaglandin E2 receptor EP4 subtype (Homo sapiens, UniProt P35408); experiment: Binding affinity to prostanoid receptor EP4 receptor
[4] = biological target: T3, Prostaglandin E2 receptor EP1 subtype (Homo sapiens, UniProt P34995); experiment: Binding affinity to prostanoid receptor EP1 receptor
T3 sequence (P34995 whole entry): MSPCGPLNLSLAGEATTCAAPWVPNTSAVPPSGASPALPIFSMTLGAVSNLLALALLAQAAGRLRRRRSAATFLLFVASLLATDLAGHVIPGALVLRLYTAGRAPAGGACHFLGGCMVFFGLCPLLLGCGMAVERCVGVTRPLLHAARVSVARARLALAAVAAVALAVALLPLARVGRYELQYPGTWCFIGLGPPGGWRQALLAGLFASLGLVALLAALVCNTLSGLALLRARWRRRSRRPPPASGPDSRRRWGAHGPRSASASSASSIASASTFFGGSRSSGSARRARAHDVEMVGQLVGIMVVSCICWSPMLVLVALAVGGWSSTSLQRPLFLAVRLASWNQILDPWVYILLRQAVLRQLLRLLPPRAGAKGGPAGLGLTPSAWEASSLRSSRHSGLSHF

Prostacyclin receptor = Prostacyclin receptor (Homo sapiens, UniProt P43119); experiment: Binding affinity to prostanoid receptor IP receptor
[5] = biological target: T4, Prostaglandin E2 receptor EP3 subtype (Homo sapiens, UniProt P43115); experiment: Binding affinity to prostanoid receptor EP3 receptor
T4 sequence (P43115 whole entry): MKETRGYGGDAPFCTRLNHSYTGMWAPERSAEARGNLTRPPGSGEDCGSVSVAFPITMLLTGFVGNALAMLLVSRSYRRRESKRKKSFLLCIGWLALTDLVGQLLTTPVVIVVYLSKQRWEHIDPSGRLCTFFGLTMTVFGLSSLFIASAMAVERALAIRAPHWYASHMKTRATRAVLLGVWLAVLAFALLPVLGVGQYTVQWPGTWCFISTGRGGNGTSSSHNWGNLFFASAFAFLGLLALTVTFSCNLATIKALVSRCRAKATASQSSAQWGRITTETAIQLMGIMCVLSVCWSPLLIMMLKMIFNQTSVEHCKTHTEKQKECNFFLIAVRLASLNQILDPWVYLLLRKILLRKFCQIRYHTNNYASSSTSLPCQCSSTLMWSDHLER

[6] = biological target: Prostaglandin F2-alpha receptor (Homo sapiens, UniProt P43088); experiment: Binding affinity to prostanoid receptor FP receptor
[7] = biological target: T2, Prostaglandin D2 receptor; experiment: Antagonist activity at prostanoid DP1 receptor in human platelet assessed as inhibition of PGD2 induced accumulation of cAMP; assay type: functional
In short: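 Human platelet-rich plasma; cAMP accumulation induced by PGD₂, measured with antagonist present; IC₅₀ reported.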

[8] = Chemical stability of compound in 0.01N HCl after 6 hrs; assay type: physicochemical; conditions: read-out: Stability
In short: (§1)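 Compound incubated in 0.01 N HCl at 37 °C; percent of compound recovered after 2 h or 6 h.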

[9] = Selectivity ratio of Ki for prostanoid DP1 receptor to Ki for prostanoid EP3 receptor
Homo sapiens = species on record: Homo sapiens; experiment: Selectivity ratio of IC50 for prostanoid DP1 receptor to IC50 for TP receptor in human platelet
In short: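 Ratio of IC₅₀ values from two human platelet-rich plasma assays: PGD₂-induced cAMP accumulation (DP1) and U46619-induced platelet aggregation (TP).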

[10] = Chemical stability of compound in 0.01N HCl after 2 hrs; assay type: physicochemical; conditions: read-out: Stability; in short: as §1

Sequence of Prostacyclin receptor (P43119 whole entry): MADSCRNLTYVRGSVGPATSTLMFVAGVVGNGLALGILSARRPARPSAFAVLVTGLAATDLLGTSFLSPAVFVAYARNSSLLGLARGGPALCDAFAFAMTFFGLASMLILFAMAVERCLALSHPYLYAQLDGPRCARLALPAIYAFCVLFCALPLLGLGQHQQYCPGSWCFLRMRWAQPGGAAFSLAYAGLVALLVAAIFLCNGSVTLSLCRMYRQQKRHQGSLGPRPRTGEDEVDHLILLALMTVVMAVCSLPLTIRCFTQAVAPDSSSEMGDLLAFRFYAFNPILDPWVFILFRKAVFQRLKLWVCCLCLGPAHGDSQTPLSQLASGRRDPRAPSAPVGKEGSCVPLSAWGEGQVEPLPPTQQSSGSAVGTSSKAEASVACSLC
Sequence of Prostaglandin F2-alpha receptor (P43088 whole entry): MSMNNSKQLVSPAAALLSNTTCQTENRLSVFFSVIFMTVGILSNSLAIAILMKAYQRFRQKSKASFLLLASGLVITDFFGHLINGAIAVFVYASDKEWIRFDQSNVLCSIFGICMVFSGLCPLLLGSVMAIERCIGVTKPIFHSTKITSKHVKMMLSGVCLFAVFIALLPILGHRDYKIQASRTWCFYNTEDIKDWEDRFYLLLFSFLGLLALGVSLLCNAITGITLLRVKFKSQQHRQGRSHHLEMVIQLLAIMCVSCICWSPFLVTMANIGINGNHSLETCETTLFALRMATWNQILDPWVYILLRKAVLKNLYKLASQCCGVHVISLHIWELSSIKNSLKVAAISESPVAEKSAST
Sequence of Prostaglandin E2 receptor EP4 subtype (P35408 whole entry): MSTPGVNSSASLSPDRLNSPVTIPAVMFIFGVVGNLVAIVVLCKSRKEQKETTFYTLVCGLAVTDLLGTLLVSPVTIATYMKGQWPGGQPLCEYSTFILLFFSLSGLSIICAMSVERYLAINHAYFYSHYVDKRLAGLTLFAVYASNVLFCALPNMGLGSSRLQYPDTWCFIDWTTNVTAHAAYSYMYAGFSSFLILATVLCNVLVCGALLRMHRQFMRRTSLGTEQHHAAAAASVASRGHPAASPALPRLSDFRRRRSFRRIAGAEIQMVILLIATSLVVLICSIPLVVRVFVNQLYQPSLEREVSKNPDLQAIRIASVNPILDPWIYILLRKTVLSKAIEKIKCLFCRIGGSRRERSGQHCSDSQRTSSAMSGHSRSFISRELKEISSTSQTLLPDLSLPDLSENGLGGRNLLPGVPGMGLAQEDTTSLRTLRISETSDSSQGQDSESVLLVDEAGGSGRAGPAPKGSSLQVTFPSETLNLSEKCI
Sequence of Prostaglandin E2 receptor EP2 subtype (P43116 whole entry): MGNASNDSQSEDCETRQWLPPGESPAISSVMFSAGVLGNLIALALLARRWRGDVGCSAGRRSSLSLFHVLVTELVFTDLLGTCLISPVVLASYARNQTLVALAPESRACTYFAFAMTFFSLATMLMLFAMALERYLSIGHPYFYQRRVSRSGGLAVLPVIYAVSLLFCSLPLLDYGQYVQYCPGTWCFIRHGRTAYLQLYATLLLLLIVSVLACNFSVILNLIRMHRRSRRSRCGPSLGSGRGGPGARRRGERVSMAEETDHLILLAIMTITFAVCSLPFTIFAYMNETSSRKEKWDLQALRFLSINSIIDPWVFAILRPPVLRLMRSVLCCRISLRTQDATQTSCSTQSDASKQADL

| Structure (SMILES) | pKi (Thromboxane A2 receptor) | pKi [1] | other results |
| --- | --- | --- | --- |
| C[C@@H](c1ccc(Cl)c(F)c1)n1c2c(c3cc(F)cc(S(C)(=O)=O)c31)CCC[C@@H]2CC(=O)O | 6.70 | 9.42 |  |
| C[C@@H](c1ccc(S(C)(=O)=O)cc1)n1c2c(c3cc(F)cc(S(C)(=O)=O)c31)CCC[C@@H]2CC(=O)O | 5.83 | 7.78 |  |
| C[C@@H](c1ccc(C(F)(F)F)cc1)n1c2c(c3cc(F)cc(S(C)(=O)=O)c31)CCC[C@@H]2CC(=O)O | 6.47 | 9.37 | pKi [2]: 5.64; pKi [3]: 5.18; pKi [4]: 5.34; pKi (Prostacyclin receptor): 4.81; pKi [5]: 6.08; pKi [6]: 5.36; pIC50 [7]: 8.60; remaining at 6 h [8]: 99.6%; Ratio [9]: 1900; Ratio (Homo sapiens): 7760 |
| CC(c1ccc(Cl)cc1)n1c2c(c3cc(F)cc(S(C)(=O)=O)c31)CCCC2CC(=O)O (single isomer, unassigned; fast eluting) |  | 7.92 |  |
| C[C@@H](c1ccc(Cl)c(Cl)c1)n1c2c(c3cc(F)cc(S(C)(=O)=O)c31)CCC[C@@H]2CC(=O)O | 6.95 | 9.48 |  |
| C[C@@H](c1ccc(Cl)cc1F)n1c2c(c3cc(F)cc(S(C)(=O)=O)c31)CCC[C@@H]2CC(=O)O | 6.57 | 9.39 |  |
| CC(c1ccc(Cl)cc1)n1c2c(c3cc(F)cc(S(C)(=O)=O)c31)CCCC2CC(=O)O (single isomer, unassigned; slow-eluting) |  | 8.89 |  |
| CS(=O)(=O)c1cc(F)cc2c3c(n(Cc4ccc(Cl)cc4)c12)C(CC(=O)O)CCC3 (racemic) | 8.60 | 9.05 |  |
| C[C@@H](c1cccc(Cl)c1)n1c2c(c3cc(F)cc(S(C)(=O)=O)c31)CCC[C@@H]2CC(=O)O | 6.53 | 9.51 |  |
| C[C@@H](c1ccc(Br)cc1)n1c2c(c3cc(F)cc(S(C)(=O)=O)c31)CCC[C@@H]2CC(=O)O | 6.97 | 9.42 |  |
| C[C@@H](c1ccc(F)cc1)n1c2c(c3cc(F)cc(S(C)(=O)=O)c31)CCC[C@@H]2CC(=O)O | 7.00 | 9.48 |  |
| C[C@@H](c1ccccc1)n1c2c(c3cc(F)cc(S(C)(=O)=O)c31)CCC[C@@H]2CC(=O)O | 6.44 | 9.44 |  |
| CS(=O)(=O)c1cc(F)cc2c3c(n([C@@H](CF)c4ccc(Cl)cc4)c12)[C@@H](CC(=O)O)CCC3 | 6.86 | 9.41 |  |
| C[C@@H](c1ccc(C#N)cc1)n1c2c(c3cc(F)cc(S(C)(=O)=O)c31)CCC[C@@H]2CC(=O)O | 7.03 | 9.29 |  |
| CS(=O)(=O)c1cc(F)cc2c3c(n([C@H](c4ccc(Cl)cc4)C(F)F)c12)[C@@H](CC(=O)O)CCC3 | 6.89 | 9.44 |  |
| C[C@@H](c1ccc(Cl)cc1)n1c2c(c3cc(F)cc(S(C)(=O)=O)c31)CCC[C@@H]2CC(=O)O | 6.74 | 9.12 | remaining at 2 h [10]: 79% |
